{"source": "paper PMC7077758", "about": "(The Journal of organic chemistry, 2019)", "experiment": "Thiol reactivity assay", "type": "physicochemical", "conditions": "room temperature, 1H NMR", "outline": "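Dehydroamino-acid peptide (typically 0.010–0.015 mmol) in DMSO-d6 with 1,3,5-trimethoxybenzene as internal standard, treated with 2 equiv cysteamine added from a freshly prepared 0.5 M stock in DMSO-d6. 1H NMR spectra were recorded over time, and loss of starting peptide was quantified from diagnostic signals against the internal standard. Peptides unreactive at room temperature were heated stepwise to 60, 80 and 100 °C.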", "data": [{"smiles": "C=C1CCOC1=O", "note": "[α-methylene-γ-butyrolactone]", "values": [{"measurement": "time to complete consumption of the electrophile by cysteamine", "result": "≤ 5", "unit": "min"}]}]}
